# MT1-MMP act inh: blockers of MT1-MMP proenzyme processing, primary screen, HT1080 RFP-PRO-GFP cells, GFP/RFP fluorescence; GFP/RFP ratio change, % at 20 µM; GFP/RFP ratio fluorescence, overnight; percent of plate control window, DMSO zero; AID 651647, 2012; Matrix metalloproteinase-14 (Homo sapiens), P50281; actives 0.061% (n = 360,000);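 active = GFP/RFP ratio change of at least 30% with cell ATP level not reduced by more than half and red fluorescence within 50% of control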
#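 Material – HT1080 RFP-PRO-GFP cells · Control set – DMSO wells and RFP-L50D-GFP cells · Incubation – overnight cell settling, then overnight compound exposure, 37 °C, 5% CO2 · Compound dosing – single-point 20 µM compound, 1% DMSO · Read-out – GFP/RFP fluorescence ratio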
# ATG4B inh: ATG4B protease inhibitors, primary screen, biochemical, fluorescence, uHTS; Cysteine protease ATG4B (Homo sapiens), Q9Y4P1; ATG4B cleavage of LC3-PLA2, NBD-HPC fluorescence, 1 h; inhibition, % at 8.33 µM; actives 0.51% (n = 340,000); AID 504462, 2011; in the data active = inhibition above about 40%
# Target sequence (Q9Y4P1 whole entry, looked up): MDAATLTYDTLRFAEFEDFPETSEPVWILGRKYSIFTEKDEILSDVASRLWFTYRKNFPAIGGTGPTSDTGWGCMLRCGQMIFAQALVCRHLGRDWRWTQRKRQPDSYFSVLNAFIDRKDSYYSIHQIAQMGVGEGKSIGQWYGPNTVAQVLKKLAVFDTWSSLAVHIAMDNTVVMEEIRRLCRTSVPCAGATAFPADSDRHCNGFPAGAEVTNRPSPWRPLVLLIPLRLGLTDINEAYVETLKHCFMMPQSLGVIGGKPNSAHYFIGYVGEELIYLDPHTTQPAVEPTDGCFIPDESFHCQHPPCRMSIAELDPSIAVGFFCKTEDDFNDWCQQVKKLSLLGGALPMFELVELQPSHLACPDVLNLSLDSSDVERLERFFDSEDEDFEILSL
# MPTP inh: mitochondrial permeability transition pore inhibitors, primary screen, biochemical, isolated mouse mitochondria, absorbance; Ca2+ swelling absorbance, 30 min; inhibition, % at 10 µM; actives 1.4% (n = 360,000);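 active = inhibition of 50% or more, scaled per plate between neutral and stimulator controls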
# SKN-1 block: suppressors of acrylamide-induced Pgst-4::GFP reporter in worms, primary screen, SKN-1 inhibitor project, whole organism, uHTS, GFP/RFP fluorescence ratio, strain VP596 | C. elegans VP596 Pgst-4::GFP/RFP ratio, 24 h | inhibition, % at 21.8 µM | actives 0.49% (n = 360,000) | AID 624304, 2012;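 active = interference check ratio from 0.5 to 1.5 plus GFP to RFP signal ratio inhibition reaching or exceeding a fixed threshold, cut at about 30% in these data, passing the limit was not always enough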
# MPTP counter: fluorescence retest of MPTP screen hits in isolated mitochondria, single concentration; inhibition, % at 10 µM; shares compounds with MPTP inh; actives 78% (n = 5,000); AID 624504, 2012; membrane potential, Rhodamine 123 fluorescence; in the data active = inhibition above about 22%
# MPTP swell DR: mitochondrial permeability transition pore inhibitors, dose response, biochemical, absorbance, uHTS hits | shares compounds with MPTP inh | isolated mitochondria swelling | IC50, µM | actives 58% (n = 780) | AID 651561, 2012; in the data active = IC50 below about 20 µM
# MPTP counter DR: fluorescent counter-screen in isolated mitochondria, dose response, counter-screen for MPTP inhibitor project, biochemical, fluorescence, uHTS hits. shares compounds with MPTP inh. isolated mitochondria counterscreen, fluorescence read-out. IC50, µM. actives 49% (n = 780); in the data active = IC50 below about 80 µM
# Hits are given with their value; i = inactive; nt = no result shown. A selection: hits, their analogues and other compounds. The true share with any hit is near 2.3%.
SMILES,MT1-MMP act inh,ATG4B inh,MPTP inh,SKN-1 block,MPTP counter,others
Cc1ccc(NC(=O)C2CCN(S(=O)(=O)c3ccc(N4CCCC4=O)cc3)CC2)cc1Cl,i,i,102,i,108,
COc1ccc(CC(=O)OCC(=O)Nc2cc(Cl)ccc2C)cc1,i,i,i,i,nt,
CCC(C(=O)OCC(=O)Nc1cccc(C(C)=O)c1)c1ccccc1 (stereo unspecified),i,i,i,i,nt,
COC(=O)c1cccc(NS(=O)(=O)c2ccc(OC)c(OC)c2)c1C,i,i,55.5,i,20.7,
COc1ccc(C(C[N+](=O)[O-])c2c(C)[nH]n(-c3ccccc3)c2=O)cc1 (stereo unspecified),i,i,i,i,nt,
C=CCn1c(SCC(=O)c2cccs2)nc2sc(CC)cc2c1=O,i,i,91,i,77,
Cc1ccc(S(=O)(=O)c2nnn3c2nc(Nc2cccc(C)c2)c2ccccc23)cc1,i,i,65,i,25,
CCOC(=O)N1CCN(C(=O)c2cc(COc3c(F)cccc3F)on2)CC1,i,i,i,i,nt,
O=C(C[C@H]1C[C@H](C(=O)N2CCOCC2)[C@@]2(CCC3CCCC3)c3[nH]c4cc(-c5ccco5)ccc4c3CCN2C1=O)NCCC1=CCCCC1,i,i,i,i,nt,
Cc1c(C(=O)N/N=C/c2ccc(Cl)cc2)[nH]c2ccc(Cl)cc12,i,i,96,i,67,
CC1=NN(C(N)=S)C(=O)C1N=Nc1ccc([N+](=O)[O-])cc1 (stereo unspecified),i,i,i,i,nt,
CCn1nc(C)c(CNC(=O)c2cc(COc3ccc(F)cc3Cl)on2)c1C,i,i,53,i,36,
COc1cc(OC)cc(C(=O)Nc2ccc(N3CCOCC3)cc2N2CCOCC2)c1,i,i,i,i,nt,
Cc1cc(C)nc(SCc2ccc(C(=O)NN=C3C4CC5CC(C4)CC3C5)cc2)n1,i,i,i,i,nt,
Cc1ccc2c(c1)nnn2C1CCN(S(=O)(=O)c2ccc(C(=O)N3C(C)CCCC3C)cc2)CC1 (stereo unspecified),i,i,98,i,87,
NNC(=O)C(Cc1c[nH]c2ccccc12)NC(=O)c1ccccc1 (stereo unspecified),i,i,i,i,nt,
Cc1ccc(NC(=O)Cn2c(=O)oc3cc(S(=O)(=O)N4CCC(C)CC4)ccc32)cc1C,i,i,70,i,90,
CC(C)(C)c1ccc(OCc2ccc(C(=O)N/N=C/c3ccc(O)c(O)c3)cc2)cc1,i,i,85,i,i,
CCSc1ccc2c(c1)N(CCCN1CCN(C)CC1)c1ccccc1S2,i,i,96,i,i,
CN(C)CCNC(=S)NC1CCCCC1,i,i,i,i,nt,
O=C(CONS(=O)(=O)c1ccc(Cl)cc1)NCCNc1ncc(C(F)(F)F)cc1Cl,i,i,70,i,77,
CCOc1ccc(NC(=O)c2ccccc2NC(=O)c2cccnc2)cc1,i,i,i,i,nt,
COc1ccc(-c2nc3ccc([N+](=O)[O-])cc3[nH]2)cc1,i,i,58,i,53,
COC(=O)c1sc(NC(=O)c2cc(-c3ccccc3)nc3ccccc23)c(C#N)c1C,i,i,66.2,i,69.7,
CS(=O)(=O)c1ccc(-c2csc(C(O)c3cccc(Cl)c3)n2)cc1 (stereo unspecified),i,nt,i,i,nt,
SMILES,MT1-MMP act inh,ATG4B inh,MPTP inh,SKN-1 block,MPTP counter,others
O=C(CCS(=O)(=O)c1ccccc1)Nc1ccccc1F,i,i,i,i,nt,
CN1/C(=C\C=N\O)C(C)(C)c2ccccc21,i,i,i,i,nt,
CN(CC(=O)NCCc1ccc(S(N)(=O)=O)cc1)CC(=O)Nc1ccccc1C(F)(F)F,i,i,i,i,nt,
CN1C(=O)CSc2ccc(NC(=O)NCCC3=CCCCC3)cc21,i,i,75,i,78,
O=C(Nc1ccccc1)Nc1cc([N+](=O)[O-])ccc1F,i,i,63,i,91,
CCn1cc(C(=O)NC2CCCc3c2cnn3-c2cccc(C)c2C)cn1 (stereo unspecified),i,nt,87,i,104,
